Assay results: ChEMBL document CHEMBL2046387, “Discovery of Brain-Penetrant, Irreversible Kynurenine Aminotransferase II Inhibitors for Schizophrenia” (ACS Med Chem Lett, 2012)
Calls of active or inactive are those of the source. The calls are words filed in the database; no cut-off is given here.

Tests used:
[1] = target: T1, Kynurenine/alpha-aminoadipate aminotransferase, mitochondrial (Homo sapiens, UniProt Q8N5Z0); assay: Inhibition of human recombinant KAT2 assessed as conversion of L-kynurenine into kynurenic acid after 15 to 20 hrs
Outline: (§1)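 Human and rat KAT II enzyme assays run with 30 nM enzyme; IC50 reported as geometric mean of at least three independent determinations (some n = 1 or 2).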
Target sequence in this assay (Q8N5Z0 whole entry): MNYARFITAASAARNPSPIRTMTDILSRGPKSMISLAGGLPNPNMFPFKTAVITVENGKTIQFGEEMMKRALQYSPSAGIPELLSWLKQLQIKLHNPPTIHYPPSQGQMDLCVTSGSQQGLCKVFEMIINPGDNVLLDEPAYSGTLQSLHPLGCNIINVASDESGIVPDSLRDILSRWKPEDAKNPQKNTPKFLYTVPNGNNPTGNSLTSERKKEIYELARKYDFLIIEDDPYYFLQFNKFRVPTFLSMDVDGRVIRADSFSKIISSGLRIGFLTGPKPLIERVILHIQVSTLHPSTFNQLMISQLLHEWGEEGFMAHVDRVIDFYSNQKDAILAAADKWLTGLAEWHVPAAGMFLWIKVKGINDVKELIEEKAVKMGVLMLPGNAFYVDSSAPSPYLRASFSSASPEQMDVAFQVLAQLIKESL

[2] = target: Kynurenine/alpha-aminoadipate aminotransferase, mitochondrial (Rattus norvegicus) (UniProt Q64602); assay: Ratio of Kinact to Ki for rat recombinant KAT2 using L-kynurenine as substrate
Outline: (§2)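 Second-order rate constant kinact/Ki determined for human and rat KAT II; values are geometric or arithmetic means of at least three experiments (some n = 2).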

[3] = target: T1, Kynurenine/alpha-aminoadipate aminotransferase, mitochondrial; assay: Ratio of Kinact to Ki for human recombinant KAT2 using L-kynurenine as substrate; outline: as §2
Target sequence in this assay (Q8N5Z0 30-425 limits assumed): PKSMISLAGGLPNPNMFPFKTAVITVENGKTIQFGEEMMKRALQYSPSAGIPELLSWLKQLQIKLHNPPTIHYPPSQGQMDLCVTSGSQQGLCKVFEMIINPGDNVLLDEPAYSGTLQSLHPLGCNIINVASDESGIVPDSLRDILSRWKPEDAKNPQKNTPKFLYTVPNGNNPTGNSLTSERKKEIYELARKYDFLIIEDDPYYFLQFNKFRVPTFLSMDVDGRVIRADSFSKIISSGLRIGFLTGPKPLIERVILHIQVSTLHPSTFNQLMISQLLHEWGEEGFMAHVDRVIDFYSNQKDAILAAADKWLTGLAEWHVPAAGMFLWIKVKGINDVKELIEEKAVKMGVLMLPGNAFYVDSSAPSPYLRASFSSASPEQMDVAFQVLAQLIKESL

[4] = target: Kynurenine/alpha-aminoadipate aminotransferase, mitochondrial (Rattus norvegicus, UniProt Q64602); assay: Inhibition of rat recombinant KAT2 assessed as conversion of L-kynurenine into kynurenic acid after 15 to 20 hrs; outline: as §1
[5] = target: Kynurenine--oxoglutarate transaminase 3 (Homo sapiens, UniProt Q6YP21); assay: Inhibition of human KAT3
[6] = Drug level in Sprague-Dawley rat cerebrospinal fluid at 10 mg/kg, sc after 0.25 hrs; type: ADME, organism-based; set-up: dose 10 mg/kg, route subcutaneous; conditions: read-out: Drug uptake
Outline: (§3)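 Rats dosed 10 mg/kg subcutaneously; drug levels measured in CSF and plasma/brain at 0.25 h post-dose; free levels derived using measured rat brain and plasma unbound fractions.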

[7] = test system: Brain; assay: Free brain concentration in Sprague-Dawley rat at 10 mg/kg, sc after 0.25 hrs; type: ADME, organism-based; set-up: dose 10 mg/kg, route subcutaneous; conditions: in vivo; outline: as §3
[8] = test system: Rattus norvegicus; assay: Reduction of […] level in freely moving Sprague-Dawley rat dialysates from prefrontal cortex at 10 mg/kg, sc after 20 hrs by microdialysis analysis; type: functional, organism-based; set-up: dose 10 mg/kg
Outline: (§4)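 Freely moving rats given 10 mg/kg sc at time 0; KYNA in prefrontal cortex dialysates monitored over time by microdialysis; expressed as percent of each animal's basal KYNA, means ± SEM, n = 11–14 per group.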

[9] = Lipophilicity, log D of the compound; type: physicochemical; conditions: octanol/water
[10] = Fraction unbound in rat plasma at 1 uM by equilibrium dialysis method; type: ADME, cell-free
[11] = target: T2, Kynurenine--oxoglutarate transaminase 1 (Homo sapiens, UniProt Q16773); assay: Inhibition of human KAT1
T2 sequence (Q16773 whole entry): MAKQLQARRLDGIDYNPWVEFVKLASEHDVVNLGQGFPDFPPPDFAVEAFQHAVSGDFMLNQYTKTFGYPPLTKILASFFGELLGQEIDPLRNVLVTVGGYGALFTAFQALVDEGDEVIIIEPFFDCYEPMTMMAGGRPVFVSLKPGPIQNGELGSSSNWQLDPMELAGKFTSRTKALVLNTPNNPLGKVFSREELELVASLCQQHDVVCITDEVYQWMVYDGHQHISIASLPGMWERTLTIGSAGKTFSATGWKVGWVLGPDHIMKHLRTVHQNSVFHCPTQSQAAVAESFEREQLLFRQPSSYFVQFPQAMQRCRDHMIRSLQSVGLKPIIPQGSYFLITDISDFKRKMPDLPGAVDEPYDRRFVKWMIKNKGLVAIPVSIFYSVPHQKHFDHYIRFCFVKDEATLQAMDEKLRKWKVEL

[12] = Fraction unbound in rat brain at 1 uM by equilibrium dialysis method; type: ADME, tissue-based
[13] = test system: Rattus norvegicus; assay: Reduction of […] level in freely moving Sprague-Dawley rat dialysates from prefrontal cortex at 10 mg/kg, sc after 1 hr by microdialysis analysis relative to control; type: functional; set-up: scale not given: the % may be the effect or the level left; conditions: route subcutaneous; outline: as §4
[14] = Inhibition of human KAT4
[15] = test system: Plasma; assay: Free plasma concentration in Sprague-Dawley rat at 10 mg/kg, sc after 0.25 hrs; type: ADME, organism-based; set-up: dose 10 mg/kg, route subcutaneous; conditions: in vivo; outline: as §3
[16] = Ratio of free drug level in plasma to brain in Sprague-Dawley rat at 10 mg/kg, sc after 0.25 hrs; type: ADME, organism-based; set-up: dose 10 mg/kg, route subcutaneous; conditions: in vivo
Outline: (§5)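 Rat dosed 10 mg/kg sc; drug concentrations in plasma, brain and CSF measured at 0.25 h. Free plasma and free brain levels corrected using fraction unbound from rat plasma protein binding and brain binding assays. Exposure ratios taken from free plasma, free brain and CSF concentrations.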

[17] = Ratio of free drug level in cerebrospinal fluid to brain in Sprague-Dawley rat at 10 mg/kg, sc after 0.25 hrs; type: ADME, organism-based; set-up: dose 10 mg/kg, route subcutaneous; conditions: in vivo; outline: as §5

Sequence of Kynurenine/alpha-aminoadipate aminotransferase, mitochondrial (Rattus norvegicus) (Q64602 30-425 limits assumed): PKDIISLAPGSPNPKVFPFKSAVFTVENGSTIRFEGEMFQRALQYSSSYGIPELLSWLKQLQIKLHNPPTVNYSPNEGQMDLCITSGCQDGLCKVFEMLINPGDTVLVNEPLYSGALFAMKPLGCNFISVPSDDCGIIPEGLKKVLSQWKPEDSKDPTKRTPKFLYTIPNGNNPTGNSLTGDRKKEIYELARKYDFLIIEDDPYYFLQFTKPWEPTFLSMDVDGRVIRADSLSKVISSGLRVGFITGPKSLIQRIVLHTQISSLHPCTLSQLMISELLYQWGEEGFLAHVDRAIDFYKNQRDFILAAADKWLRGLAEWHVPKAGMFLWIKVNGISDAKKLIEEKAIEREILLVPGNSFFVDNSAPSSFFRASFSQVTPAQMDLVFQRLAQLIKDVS
Sequence of Kynurenine/alpha-aminoadipate aminotransferase, mitochondrial (Rattus norvegicus, UniProt Q64602) (Q64602 whole entry): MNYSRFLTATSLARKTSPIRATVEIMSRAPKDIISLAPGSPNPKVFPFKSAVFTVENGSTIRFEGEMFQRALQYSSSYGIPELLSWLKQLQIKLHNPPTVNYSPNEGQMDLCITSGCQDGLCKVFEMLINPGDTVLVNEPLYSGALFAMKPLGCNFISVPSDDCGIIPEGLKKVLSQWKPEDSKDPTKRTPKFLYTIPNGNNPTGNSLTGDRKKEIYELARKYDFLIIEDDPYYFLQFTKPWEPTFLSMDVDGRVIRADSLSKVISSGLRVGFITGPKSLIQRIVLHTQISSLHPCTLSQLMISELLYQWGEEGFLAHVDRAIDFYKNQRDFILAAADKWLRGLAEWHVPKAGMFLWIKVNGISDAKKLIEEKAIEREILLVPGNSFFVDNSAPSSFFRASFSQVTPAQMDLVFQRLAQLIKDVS
Sequence of Kynurenine--oxoglutarate transaminase 3 (Q6YP21 whole entry): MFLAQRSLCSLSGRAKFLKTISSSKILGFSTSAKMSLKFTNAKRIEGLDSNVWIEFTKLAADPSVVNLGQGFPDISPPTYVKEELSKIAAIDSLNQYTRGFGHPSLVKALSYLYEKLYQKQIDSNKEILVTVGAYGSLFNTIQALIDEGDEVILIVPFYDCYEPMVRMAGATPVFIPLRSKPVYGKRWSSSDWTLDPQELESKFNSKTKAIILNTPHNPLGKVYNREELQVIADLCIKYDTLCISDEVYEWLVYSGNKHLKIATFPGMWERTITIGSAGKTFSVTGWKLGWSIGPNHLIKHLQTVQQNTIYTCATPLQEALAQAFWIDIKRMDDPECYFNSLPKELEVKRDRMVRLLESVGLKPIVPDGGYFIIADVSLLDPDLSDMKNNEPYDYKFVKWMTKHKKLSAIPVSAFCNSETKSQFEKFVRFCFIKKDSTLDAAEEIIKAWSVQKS

For `N[C@H]1Cc2ccccc2NC1=O`, the IC50 [1] was > 10000 nM.
`Cc1ccc2c(c1)N(O)C(=O)[C@@H](N)C2` gave a Ratio [2] of 590 M⁻¹ s⁻¹, an IC50 [1] of 37 nM and a Ratio [3] of 33400 M⁻¹ s⁻¹. The IC50 [4] was 368 nM.
In the case of `CON1C(=O)[C@@H](N)Cc2ccccc21`, the IC50 [1] is reported as > 10000 nM and the IC50 [4] is reported as > 10000 nM.
Work on `N[C@H]1Cc2cc(Cl)ccc2N(O)C1=O` yielded a Ratio [2] of 465 M⁻¹ s⁻¹, an IC50 [1] of 36 nM and a Ratio [3] of 19000 M⁻¹ s⁻¹. For the same molecule, the IC50 [4] was 258 nM.
For `Cc1ccc2c(c1)C[C@H](N)C(=O)N2O`, the Ratio [2] was 167 M⁻¹ s⁻¹, the IC50 [1] was 30 nM and the Ratio [3] was 11900 M⁻¹ s⁻¹. It also gave an IC50 [4] of 402 nM.
With `COc1ccc2c(c1)N(O)C(=O)[C@@H](N)C2` the Ratio [2] was 1840 M⁻¹ s⁻¹, the IC50 [1] was 22 nM and the Ratio [3] was 31700 M⁻¹ s⁻¹. For the same molecule, the IC50 [4] was 137 nM.
For `N[C@H]1Cc2c(F)cccc2N(O)C1=O`, the IC50 [1] was 45 nM, the Ratio [3] was 6680 M⁻¹ s⁻¹ and the IC50 [4] was 2060 nM.
With `COc1cccc2c1N(O)C(=O)[C@@H](N)C2` the IC50 [1] was 572 nM, the Ratio [3] was 21.3 M⁻¹ s⁻¹ and the IC50 [4] was > 10000 nM.
In the case of `N[C@H]1Cc2cccc(F)c2N(O)C1=O`, the Ratio [2] is reported as 57 M⁻¹ s⁻¹, the IC50 [1] is reported as 40 nM and the Ratio [3] is reported as 5310 M⁻¹ s⁻¹. For the same molecule, the IC50 [4] was 631 nM.
With `N[C@H]1Cc2cccc(Cl)c2N(O)C1=O` the IC50 [1] was 252 nM, the Ratio [3] was 42 M⁻¹ s⁻¹ and the IC50 [4] was > 10000 nM.
Molecule `N[C@H]1Cc2ccccc2N(O)C1=O` has a Ratio [2] of 573 M⁻¹ s⁻¹, an IC50 [1] of 23 nM and an IC50 [5] of 11000 nM. For the same molecule, the concentration at 0.25 h [6] was 4.06 µM, the “Drug uptake(free)” value [7] was 3.76 µM and the Activity [8] was “inactive”. For the same molecule, the logD [9] was -0.7, the fraction unbound at 1 µM [10] was 0.893 and the IC50 [11] was 22000 nM. It also gave a fraction unbound at 1 µM [12] of 0.393, an Activity [13] of 50% and a Ratio [3] of 18500 M⁻¹ s⁻¹. The IC50 [14] was > 50000 nM, the “Cp(f)” value [15] was 10.2 µM and the IC50 [4] was 263 nM. It also gave a Ratio [16] of 2.7 and a Ratio [17] of 1.1.
`N[C@H]1Cc2ccc(Cl)cc2N(O)C1=O` showed a Ratio [2] of 1170 M⁻¹ s⁻¹, an IC50 [1] of 29 nM and a Ratio [3] of 28300 M⁻¹ s⁻¹. For the same molecule, the IC50 [4] was 118 nM.
`N[C@@H]1Cc2ccccc2N(O)C1=O` gave an IC50 [1] of 219 nM and an IC50 [4] of 1170 nM.
For `C[C@H]1c2ccccc2N(O)C(=O)[C@H]1N`, the IC50 [4] was > 1330 nM.
Molecule `N[C@H]1Cc2cc(C(F)(F)F)ccc2N(O)C1=O` has a Ratio [2] of 102 M⁻¹ s⁻¹, an IC50 [1] of 29 nM and a Ratio [3] of 15300 M⁻¹ s⁻¹. It also gave an IC50 [4] of 488 nM.
For `COc1cccc2c1C[C@H](N)C(=O)N2O`, the IC50 [1] was 179 nM, the Ratio [3] was 1940 M⁻¹ s⁻¹ and the IC50 [4] was > 4920 nM.
With `N[C@H]1Cc2cccc(C(F)(F)F)c2N(O)C1=O` the IC50 [1] was 174 nM, the Ratio [3] was 541 M⁻¹ s⁻¹ and the IC50 [4] was > 6810 nM.
With `N[C@H]1Cc2c(cccc2C(F)(F)F)N(O)C1=O` the IC50 [1] was > 10000 nM and the IC50 [4] was > 10000 nM.
With `CC1(N)Cc2ccccc2N(O)C1=O` (configuration not stated) the IC50 [1] was > 10000 nM and the IC50 [4] was > 10000 nM.
For `Cc1cccc2c1C[C@H](N)C(=O)N2O`, the IC50 [1] was 319 nM and the IC50 [4] was > 10000 nM.
For `Cc1cccc2c1N(O)C(=O)[C@@H](N)C2`, the IC50 [1] was 1050 nM and the IC50 [4] was > 10000 nM.
For `N[C@H]1Cc2c(Cl)cccc2N(O)C1=O`, the IC50 [1] was 349 nM, the Ratio [3] was 9.5 M⁻¹ s⁻¹ and the IC50 [4] was > 7970 nM.
